{"source": "ChEMBL document CHEMBL1150563", "about": "“Six new diarylheptanoids from the seeds of Alpinia blepharocalyx” (2001)", "key": {"[1]": {"assay": "Antiproliferative activity against mouse Colon 26-L5 cells by MTT assay", "assay_type": "functional", "details": "read-out: ED50 (the source's name)", "procedure,_shortened": "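Murine colon 26-L5 carcinoma cells grown in RPMI-1640 with 10% fetal calf serum, 0.1% NaHCO3 and 2 mM glutamine. Cell viability in presence and absence of agent measured by MTT; 5-fluorouracil served as positive control. ED50 derived from the mean of six determinations.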"}, "HT-1080": {"system": "HT-1080", "assay": "Antiproliferative activity against human HT1080 cells by MTT assay", "assay_type": "functional", "details": "read-out: ED50 (the source's name)", "procedure,_shortened": "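Human HT-1080 fibrosarcoma cells grown in Eagle's MEM with 10% fetal calf serum, 0.1% NaHCO3 and 2 mM glutamine. Viability with and without test agent read by MTT assay; 5-fluorouracil as positive control. ED50 calculated from the mean of six determinations.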"}}, "note": "pEC50: −log10 of the molar value."}
{"smiles": "COc1cc(/C=C/c2ccc(O)cc2)oc(=O)c1", "values": [{"measurement": "pEC50", "setting": "[1]", "result": 4.68}, {"measurement": "pEC50", "setting": "HT-1080", "result": 4.70}]}
{"smiles": "COc1cc(O)cc(OC)c1C(=O)/C=C/c1ccc(O)cc1", "values": [{"measurement": "pEC50", "setting": "[1]", "result": 4.54}, {"measurement": "pEC50", "setting": "HT-1080", "result": 4.30}]}
{"smiles": "COc1cc(/C=C/c2ccccc2)oc(=O)c1", "note": "[DESMETHOXYYANGONIN]", "values": [{"measurement": "pEC50", "setting": "[1]", "result": "< 4.00"}, {"measurement": "pEC50", "setting": "HT-1080", "result": "< 4.00"}]}
{"smiles": "CC[C@H](CC[C@@H](C)[C@H]1CC[C@H]2[C@@H]3CC=C4C[C@@H](O[C@@H]5O[C@H](CO)[C@@H](O)[C@H](O)[C@H]5O)CC[C@]4(C)[C@H]3CC[C@]12C)C(C)C", "note": "[SITOGLUSIDE]", "values": [{"measurement": "pEC50", "setting": "[1]", "result": "< 4.00"}, {"measurement": "pEC50", "setting": "HT-1080", "result": "< 4.00"}]}
{"smiles": "COc1cc(O)cc(O)c1C(=O)/C=C/c1ccc(O)cc1", "note": "[HELICHRYSETIN]", "values": [{"measurement": "pEC50", "setting": "[1]", "result": 4.19}, {"measurement": "pEC50", "setting": "HT-1080", "result": 4.40}]}
{"smiles": "CO[C@@H](/C=C/c1ccccc1)C[C@@H](O)CCc1ccc(O)cc1", "values": [{"measurement": "pEC50", "setting": "[1]", "result": "< 4.00"}, {"measurement": "pEC50", "setting": "HT-1080", "result": "< 4.00"}]}
{"smiles": "CO[C@@H](CCc1ccc(O)cc1)CC(=O)/C=C/c1ccc(O)cc1", "values": [{"measurement": "pEC50", "setting": "[1]", "result": 5.28}, {"measurement": "pEC50", "setting": "HT-1080", "result": 5.00}]}
{"smiles": "CCO[C@@H](/C=C/c1ccccc1)C[C@@H](O)CCc1ccc(O)cc1", "values": [{"measurement": "pEC50", "setting": "[1]", "result": "< 4.00"}, {"measurement": "pEC50", "setting": "HT-1080", "result": "< 4.00"}]}
{"smiles": "O=C(/C=C/C=C/c1ccc(O)cc1)CCc1ccc(O)cc1", "values": [{"measurement": "pEC50", "setting": "[1]", "result": 4.24}, {"measurement": "pEC50", "setting": "HT-1080", "result": 4.10}]}
{"smiles": "O=Cc1ccc(O)cc1", "note": "[4-HYDROXYBENZALDEHYDE]", "values": [{"measurement": "pEC50", "setting": "[1]", "result": "< 4.00"}, {"measurement": "pEC50", "setting": "HT-1080", "result": "< 4.00"}]}
{"smiles": "O=C(/C=C(O)/C=C/c1ccc(O)cc1)CCc1ccc(O)cc1", "values": [{"measurement": "pEC50", "setting": "[1]", "result": 4.20}, {"measurement": "pEC50", "setting": "HT-1080", "result": "< 4.00"}]}
{"smiles": "O=C(/C=C/c1ccc(O)cc1)c1ccc(O)cc1", "note": "[4,4'-DIHYDROXYCHALCONE]", "values": [{"measurement": "pEC50", "setting": "[1]", "result": "< 4.00"}, {"measurement": "pEC50", "setting": "HT-1080", "result": "< 4.00"}]}
{"smiles": "Oc1cc(O)cc(O)c1", "note": "[PHLOROGLUCINOL]", "values": [{"measurement": "pEC50", "setting": "[1]", "result": 4.58}, {"measurement": "pEC50", "setting": "HT-1080", "result": 4.68}]}
{"smiles": "CO[C@H](/C=C/c1ccccc1)C[C@@H](O)CCc1ccc(O)cc1", "values": [{"measurement": "pEC50", "setting": "[1]", "result": 4.06}, {"measurement": "pEC50", "setting": "HT-1080", "result": "< 4.00"}]}
{"smiles": "COC(=O)/C=C/c1ccc(O)cc1", "note": "[METHYL P-HYDROXYCINNAMATE]", "values": [{"measurement": "pEC50", "setting": "[1]", "result": 4.07}, {"measurement": "pEC50", "setting": "HT-1080", "result": "< 4.00"}]}
{"smiles": "O=C(O)/C=C/c1ccc(O)cc1", "note": "[COUMARIC ACID]", "values": [{"measurement": "pEC50", "setting": "[1]", "result": "< 4.00"}, {"measurement": "pEC50", "setting": "HT-1080", "result": "< 4.00"}]}
{"smiles": "O=c1[nH]cc(F)c(=O)[nH]1", "note": "[FLUOROURACIL]", "values": [{"measurement": "pEC50", "setting": "[1]", "result": 6.30}, {"measurement": "pEC50", "setting": "HT-1080", "result": 5.10}]}
{"smiles": "CCO[C@H](/C=C/c1ccccc1)C[C@@H](O)CCc1ccc(O)cc1", "values": [{"measurement": "pEC50", "setting": "[1]", "result": 4.02}, {"measurement": "pEC50", "setting": "HT-1080", "result": "< 4.00"}]}
{"smiles": "Oc1ccc(CC[C@H](O)C[C@@H](O)CCc2ccc(O)cc2)cc1", "values": [{"measurement": "pEC50", "setting": "[1]", "result": 4.89}, {"measurement": "pEC50", "setting": "HT-1080", "result": 4.03}]}
{"smiles": "COc1cc(O)cc2c1C(=O)C[C@@H](c1ccc(O)cc1)O2", "values": [{"measurement": "pEC50", "setting": "[1]", "result": "< 4.00"}, {"measurement": "pEC50", "setting": "HT-1080", "result": "< 4.00"}]}
{"smiles": "CC(=O)/C=C/c1ccc(O)cc1", "values": [{"measurement": "pEC50", "setting": "[1]", "result": "< 4.00"}, {"measurement": "pEC50", "setting": "HT-1080", "result": "< 4.00"}]}
